# Experimental data taken from ChEMBL document CHEMBL2440062, “New nucleotide-competitive non-nucleoside inhibitors of terminal deoxynucleotidyl transferase: discovery, characterization, and crystal structure in complex with the target” (J Med Chem, 2013).
# Test system: HeLa
# Assay: Cytotoxicity against TdT-deficient human HeLa cells assessed as growth inhibition after 24 to 48 hrs by MTT assay
# Type: cell-based
# Procedure, shortened: (§1)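 MOLT-4 cells were grown in RPMI-1640 and HeLa cells in DMEM, with 10% FCS at 37 °C. Cells were seeded at 10^5 per well, given 24 h to attach, then exposed to compounds (0.1–100 range) for 24 or 48 h. MTT at 1 mg/mL was added for 2 h at 37 °C, formazan was dissolved in DMSO, and absorbance read at 550 nm versus 0.5% DMSO vehicle. IC50 was obtained by regression, in triplicate.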
row,Compound,IC50 [µM]
1,O=C(/C=C/c1cn(-c2ccc(O)cc2)c2ccccc12)CC(=O)C(=O)O,> 40
2,O=C(/C=C/c1cn(Cc2ccccc2)c2ccccc12)CC(=O)C(=O)O,> 40
3,CCOC(=O)C(=O)CC(=O)/C=C/c1cc(C(=O)c2ccc(F)cc2)c[nH]1,> 40
4,O=C(/C=C/c1cc(C(=O)c2ccc(F)cc2)c[nH]1)CC(=O)C(=O)O,> 40
5,CC(C)CCn1cc(/C=C/C(=O)CC(=O)C(=O)O)c2ccccc21,> 80
6,O=C(/C=C/c1cn(Cc2ccc(F)cc2)c2ccccc12)CC(=O)C(=O)O,> 40
7,N#Cc1ccc(Cn2cc(C(=O)c3ccccc3)cc2/C=C/C(=O)CC(=O)C(=O)O)cc1,> 40
8,CCOC(=O)C(=O)CC(=O)/C=C/c1cc(C(=O)c2cccc(F)c2)c[nH]1,> 40
9,CCCn1cc(/C=C/C(=O)CC(=O)C(=O)O)c2ccccc21,> 40
10,CN(C)C(=O)Cn1cc(/C=C/C(=O)CC(=O)C(=O)O)c2ccccc21,> 40

# Test system: MOLT-4
# Assay: Cytotoxicity against human MOLT4 cells overexpressing TdT assessed as growth inhibition after 24 to 48 hrs by MTT assay
# Type: functional, cell-based
# Procedure, shortened: as §1
row,Compound,IC50 [µM]
1,O=C(/C=C/c1cn(-c2ccc(O)cc2)c2ccccc12)CC(=O)C(=O)O,> 40
2,O=C(/C=C/c1cn(Cc2ccccc2)c2ccccc12)CC(=O)C(=O)O,15
3,CCOC(=O)C(=O)CC(=O)/C=C/c1cc(C(=O)c2ccc(F)cc2)c[nH]1,6.3
4,O=C(/C=C/c1cc(C(=O)c2ccc(F)cc2)c[nH]1)CC(=O)C(=O)O,> 40
5,CC(C)CCn1cc(/C=C/C(=O)CC(=O)C(=O)O)c2ccccc21,20
6,O=C(/C=C/c1cn(Cc2ccc(F)cc2)c2ccccc12)CC(=O)C(=O)O,> 40
7,N#Cc1ccc(Cn2cc(C(=O)c3ccccc3)cc2/C=C/C(=O)CC(=O)C(=O)O)cc1,40
8,CCOC(=O)C(=O)CC(=O)/C=C/c1cc(C(=O)c2cccc(F)c2)c[nH]1,30
9,CCCn1cc(/C=C/C(=O)CC(=O)C(=O)O)c2ccccc21,50
10,CN(C)C(=O)Cn1cc(/C=C/C(=O)CC(=O)C(=O)O)c2ccccc21,> 40

# Target: DNA polymerase beta (Homo sapiens, UniProt P06746)
# Assay: Inhibition of human recombinant DNA polymerase beta
row,Compound,IC50 [µM]
1,O=C(/C=C/c1cn(-c2ccc(O)cc2)c2ccccc12)CC(=O)C(=O)O,> 40
2,O=C(/C=C/c1cn(Cc2ccccc2)c2ccccc12)CC(=O)C(=O)O,> 40
3,CCOC(=O)C(=O)CC(=O)/C=C/c1cc(C(=O)c2ccc(F)cc2)c[nH]1,> 40
4,O=C(/C=C/c1cc(C(=O)c2ccc(F)cc2)c[nH]1)CC(=O)C(=O)O,> 40
5,CC(C)CCn1cc(/C=C/C(=O)CC(=O)C(=O)O)c2ccccc21,> 40
6,O=C(/C=C/c1cn(Cc2ccc(F)cc2)c2ccccc12)CC(=O)C(=O)O,> 40
7,N#Cc1ccc(Cn2cc(C(=O)c3ccccc3)cc2/C=C/C(=O)CC(=O)C(=O)O)cc1,40
8,CCOC(=O)C(=O)CC(=O)/C=C/c1cc(C(=O)c2cccc(F)c2)c[nH]1,> 40
9,CCCn1cc(/C=C/C(=O)CC(=O)C(=O)O)c2ccccc21,> 40
10,CN(C)C(=O)Cn1cc(/C=C/C(=O)CC(=O)C(=O)O)c2ccccc21,> 40

# Target: T1, DNA polymerase lambda (Homo sapiens) (UniProt Q9UGP5)
# T1 sequence (whole entry): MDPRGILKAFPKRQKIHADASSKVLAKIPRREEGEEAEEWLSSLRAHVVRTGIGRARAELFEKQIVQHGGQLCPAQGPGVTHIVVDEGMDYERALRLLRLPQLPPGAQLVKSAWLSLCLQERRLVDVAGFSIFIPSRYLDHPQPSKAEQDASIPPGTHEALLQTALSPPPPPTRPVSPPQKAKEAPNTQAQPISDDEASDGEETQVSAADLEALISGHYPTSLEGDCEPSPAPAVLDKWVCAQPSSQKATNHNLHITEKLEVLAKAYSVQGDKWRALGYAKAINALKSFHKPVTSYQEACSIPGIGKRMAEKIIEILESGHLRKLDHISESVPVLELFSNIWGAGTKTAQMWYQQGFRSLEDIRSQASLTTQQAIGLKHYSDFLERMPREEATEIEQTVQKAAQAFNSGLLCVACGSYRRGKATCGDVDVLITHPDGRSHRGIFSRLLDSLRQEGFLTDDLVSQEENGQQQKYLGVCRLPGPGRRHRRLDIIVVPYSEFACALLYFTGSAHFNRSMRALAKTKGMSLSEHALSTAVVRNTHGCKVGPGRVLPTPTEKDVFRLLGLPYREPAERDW
# Assay: Inhibition of human recombinant full length DNA polymerase lambda TdT-like activity using [3H]dNTP as substrate after 10 mins by scintillation counting analysis
# Procedure, shortened: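 Full-length recombinant human pol λ (>90% pure) was tested for template-independent activity. Acid-insoluble radioactivity was counted, and ID50 came from dose–response fitting.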
row,Compound,ID50 [µM]
1,O=C(/C=C/c1cn(-c2ccc(O)cc2)c2ccccc12)CC(=O)C(=O)O,> 40
2,O=C(/C=C/c1cn(Cc2ccccc2)c2ccccc12)CC(=O)C(=O)O,1.7
3,CCOC(=O)C(=O)CC(=O)/C=C/c1cc(C(=O)c2ccc(F)cc2)c[nH]1,> 40
4,O=C(/C=C/c1cc(C(=O)c2ccc(F)cc2)c[nH]1)CC(=O)C(=O)O,40
5,CC(C)CCn1cc(/C=C/C(=O)CC(=O)C(=O)O)c2ccccc21,> 40
6,O=C(/C=C/c1cn(Cc2ccc(F)cc2)c2ccccc12)CC(=O)C(=O)O,> 40
7,N#Cc1ccc(Cn2cc(C(=O)c3ccccc3)cc2/C=C/C(=O)CC(=O)C(=O)O)cc1,> 40
8,CCOC(=O)C(=O)CC(=O)/C=C/c1cc(C(=O)c2cccc(F)c2)c[nH]1,44
9,CCCn1cc(/C=C/C(=O)CC(=O)C(=O)O)c2ccccc21,> 40
10,CN(C)C(=O)Cn1cc(/C=C/C(=O)CC(=O)C(=O)O)c2ccccc21,40

# Target: T1, DNA polymerase lambda (Homo sapiens)
# Assay: Inhibition of human recombinant full length DNA polymerase lambda using [3H]dTTP as substrate and 10 poly(dA)/oligo(dT) as template-primer after 15 mins by scintillation counting analysis
# Procedure, shortened: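 Recombinant full-length human pol λ at 50 nM was assayed with 0.2 μM poly(dA)/oligo(dT)10:1 (3′-OH ends) and 5 μM [3H]dTTP (5 Ci/mmol). Incubation was 15 min at 37 °C. TCA precipitates were scintillation counted.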
row,Compound,ID50 [µM]
1,O=C(/C=C/c1cn(-c2ccc(O)cc2)c2ccccc12)CC(=O)C(=O)O,> 40
2,O=C(/C=C/c1cn(Cc2ccccc2)c2ccccc12)CC(=O)C(=O)O,> 40
3,CCOC(=O)C(=O)CC(=O)/C=C/c1cc(C(=O)c2ccc(F)cc2)c[nH]1,11
4,O=C(/C=C/c1cc(C(=O)c2ccc(F)cc2)c[nH]1)CC(=O)C(=O)O,> 40
5,CC(C)CCn1cc(/C=C/C(=O)CC(=O)C(=O)O)c2ccccc21,> 40
6,O=C(/C=C/c1cn(Cc2ccc(F)cc2)c2ccccc12)CC(=O)C(=O)O,> 40
7,N#Cc1ccc(Cn2cc(C(=O)c3ccccc3)cc2/C=C/C(=O)CC(=O)C(=O)O)cc1,> 40
8,CCOC(=O)C(=O)CC(=O)/C=C/c1cc(C(=O)c2cccc(F)c2)c[nH]1,> 40
9,CCCn1cc(/C=C/C(=O)CC(=O)C(=O)O)c2ccccc21,> 40
10,CN(C)C(=O)Cn1cc(/C=C/C(=O)CC(=O)C(=O)O)c2ccccc21,> 40

# Target: DNA nucleotidylexotransferase (Homo sapiens, UniProt P04053)
# Sequence (P04053 whole entry): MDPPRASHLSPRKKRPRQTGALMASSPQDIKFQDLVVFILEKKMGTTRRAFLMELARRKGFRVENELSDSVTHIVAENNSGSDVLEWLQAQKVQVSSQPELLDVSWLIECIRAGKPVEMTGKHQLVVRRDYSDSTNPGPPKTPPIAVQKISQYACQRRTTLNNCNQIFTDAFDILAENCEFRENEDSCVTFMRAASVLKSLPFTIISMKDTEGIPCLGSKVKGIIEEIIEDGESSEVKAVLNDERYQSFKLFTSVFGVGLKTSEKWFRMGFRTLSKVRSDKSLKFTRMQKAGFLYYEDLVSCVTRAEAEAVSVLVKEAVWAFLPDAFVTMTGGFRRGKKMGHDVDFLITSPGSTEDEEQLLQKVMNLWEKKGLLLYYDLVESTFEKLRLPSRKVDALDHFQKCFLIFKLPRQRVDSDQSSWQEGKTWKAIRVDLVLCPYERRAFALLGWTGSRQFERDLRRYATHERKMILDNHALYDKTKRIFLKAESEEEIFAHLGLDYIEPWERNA
# Assay: Inhibition of human recombinant TdT using [3H]dNTP as substrate after 10 mins by scintillation counting analysis
# Procedure, shortened: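 TdT was from Trevigen. TCA-precipitated radioactivity was counted. ID50 came from dose–response fitting. For kinetics, DNA or dNTP was varied at increasing inhibitor, and Ki was obtained via Cheng–Prusoff for a competitive model.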
row,Compound,ID50 [µM]
1,O=C(/C=C/c1cn(-c2ccc(O)cc2)c2ccccc12)CC(=O)C(=O)O,5.2
2,O=C(/C=C/c1cn(Cc2ccccc2)c2ccccc12)CC(=O)C(=O)O,7.9
3,CCOC(=O)C(=O)CC(=O)/C=C/c1cc(C(=O)c2ccc(F)cc2)c[nH]1,4.1
4,O=C(/C=C/c1cc(C(=O)c2ccc(F)cc2)c[nH]1)CC(=O)C(=O)O,0.58
5,CC(C)CCn1cc(/C=C/C(=O)CC(=O)C(=O)O)c2ccccc21,16.3
6,O=C(/C=C/c1cn(Cc2ccc(F)cc2)c2ccccc12)CC(=O)C(=O)O,10
7,N#Cc1ccc(Cn2cc(C(=O)c3ccccc3)cc2/C=C/C(=O)CC(=O)C(=O)O)cc1,6.8
8,CCOC(=O)C(=O)CC(=O)/C=C/c1cc(C(=O)c2cccc(F)c2)c[nH]1,6
9,CCCn1cc(/C=C/C(=O)CC(=O)C(=O)O)c2ccccc21,3.1
10,CN(C)C(=O)Cn1cc(/C=C/C(=O)CC(=O)C(=O)O)c2ccccc21,8.9
